Results from ChEMBL document CHEMBL1142265, “Discovery of 4-aryl-4H-chromenes as a new series of apoptosis inducers using a cell- and caspase-based HTS assay. Part 5: modifications of the 2- and 3-positions” (Bioorg Med Chem Lett, 2008).

tested on: HCT-116; assay: Induction of apoptosis in human HCT116 cells assessed as caspase activation by HTS assay; assay type: functional, cell-based

Row | EC50 | Structure (SMILES)
1 | 3000 nM | CCOC(=O)C1=C(N)Oc2c(ccc3[nH]ccc23)C1c1cc(Br)c(OC)c(OC)c1 (stereo unspecified)
2 | 84 nM | COc1cc(C2C(C#N)=C(NC(=O)Nc3ccccc3)Oc3cc(N(C)C)ccc32)cc(Br)c1OC (stereo unspecified)
3 | 38 nM | COc1cc(C2C(C#N)=COc3c2ccc2c3ccn2C)cc(Br)c1OC (stereo unspecified)
4 | 66 nM | COc1cc(C2C(C#N)=COc3c2ccc2[nH]ccc32)cc(Br)c1OC (stereo unspecified)
5 | 150 nM | CCn1ccc2c3c(ccc21)C(c1cc(Br)c(OC)c(OC)c1)C(C#N)=CO3 (stereo unspecified)
6 | 93 nM | COc1cc(C2C(C#N)=COc3cc(N(C)C)ccc32)cc(Br)c1OC (stereo unspecified)
7 | 420 nM | COc1cc(C2C(C#N)=C(N3C(=O)CCC3=O)Oc3cc(N(C)C)ccc32)cc(Br)c1OC (stereo unspecified)
8 | 660 nM | COC(=O)C1=C(N)Oc2c(ccc3[nH]ccc23)C1c1cc(Br)c(OC)c(OC)c1 (stereo unspecified)

tested on: not listed separately; assay: Inhibition of tubulin polymerization

Row | IC50 | Structure (SMILES)
9 | 3000 nM | N#CC1=C(N)Oc2c(ccc3[nH]ccc23)C1c1ccccc1 (stereo unspecified)
10 | < 500 nM | COc1cc(C2C(C#N)=COc3c2ccc2c3ccn2C)cc(Br)c1OC (stereo unspecified)
11 | < 500 nM | COc1cc(C2C(C#N)=COc3c2ccc2[nH]ccc32)cc(Br)c1OC (stereo unspecified)

Row | Structure (SMILES) | IC50
12 | COc1cc(C2C(C#N)=C(N)Oc3c2ccc2[nH]ccc32)cc(Br)c1OC (stereo unspecified) | 500 nM

tested on: SNU-398; assay: Growth inhibition of human SNU398 cells; assay type: functional
Procedure, shortened: (§1)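 GI50 from a cell growth inhibition assay in T47D, HCT116 and SNU398 cells, run in 96-well format following an earlier protocol. Values are means of three or more experiments ± SEM.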

Row | GI50 | Structure (SMILES)
13 | 1600 nM | CCOC(=O)C1=C(N)Oc2c(ccc3[nH]ccc23)C1c1cc(Br)c(OC)c(OC)c1 (stereo unspecified)
14 | 4 nM | COc1cc(C2C(C#N)=COc3c2ccc2c3ccn2C)cc(Br)c1OC (stereo unspecified)
15 | 34 nM | COc1cc(C2C(C#N)=COc3c2ccc2[nH]ccc32)cc(Br)c1OC (stereo unspecified)
16 | 17 nM | COc1cc(C2C(C#N)=COc3cc(N(C)C)ccc32)cc(Br)c1OC (stereo unspecified)

tested on: SNU-398; assay: Induction of apoptosis in human SNU398 cells assessed as caspase activation by HTS assay; assay type: functional, cell-based

Row | EC50 | Structure (SMILES)
17 | 2200 nM | CCOC(=O)C1=C(N)Oc2c(ccc3[nH]ccc23)C1c1cc(Br)c(OC)c(OC)c1 (stereo unspecified)
18 | 93 nM | COc1cc(C2C(C#N)=C(NC(=O)Nc3ccccc3)Oc3cc(N(C)C)ccc32)cc(Br)c1OC (stereo unspecified)
19 | 34 nM | COc1cc(C2C(C#N)=COc3c2ccc2c3ccn2C)cc(Br)c1OC (stereo unspecified)
20 | 52 nM | COc1cc(C2C(C#N)=COc3c2ccc2[nH]ccc32)cc(Br)c1OC (stereo unspecified)
21 | 87 nM | CCn1ccc2c3c(ccc21)C(c1cc(Br)c(OC)c(OC)c1)C(C#N)=CO3 (stereo unspecified)
22 | 77 nM | COc1cc(C2C(C#N)=COc3cc(N(C)C)ccc32)cc(Br)c1OC (stereo unspecified)
23 | 190 nM | COc1cc(C2C(C#N)=C(N3C(=O)CCC3=O)Oc3cc(N(C)C)ccc32)cc(Br)c1OC (stereo unspecified)
24 | 1000 nM | COC(=O)C1=C(N)Oc2c(ccc3[nH]ccc23)C1c1cc(Br)c(OC)c(OC)c1 (stereo unspecified)

tested on: HCT-116; assay: Growth inhibition of human HCT116 cells; assay type: functional; procedure, shortened: as §1

Row | GI50 | Structure (SMILES)
25 | 4300 nM | CCOC(=O)C1=C(N)Oc2c(ccc3[nH]ccc23)C1c1cc(Br)c(OC)c(OC)c1 (stereo unspecified)
26 | 6 nM | COc1cc(C2C(C#N)=COc3c2ccc2c3ccn2C)cc(Br)c1OC (stereo unspecified)
27 | 53 nM | COc1cc(C2C(C#N)=COc3c2ccc2[nH]ccc32)cc(Br)c1OC (stereo unspecified)
28 | 51 nM | COc1cc(C2C(C#N)=COc3cc(N(C)C)ccc32)cc(Br)c1OC (stereo unspecified)

tested on: T47D; assay: Growth inhibition of human T47D cells; assay type: functional; procedure, shortened: as §1

Row | GI50 | Structure (SMILES)
29 | 3300 nM | CCOC(=O)C1=C(N)Oc2c(ccc3[nH]ccc23)C1c1cc(Br)c(OC)c(OC)c1 (stereo unspecified)
30 | 6 nM | COc1cc(C2C(C#N)=COc3c2ccc2c3ccn2C)cc(Br)c1OC (stereo unspecified)
31 | 73 nM | COc1cc(C2C(C#N)=COc3c2ccc2[nH]ccc32)cc(Br)c1OC (stereo unspecified)
32 | 66 nM | COc1cc(C2C(C#N)=COc3cc(N(C)C)ccc32)cc(Br)c1OC (stereo unspecified)

tested on: T47D; assay: Induction of apoptosis in human T47D cells assessed as caspase activation by HTS assay; assay type: functional, cell-based

Row | EC50 | Structure (SMILES)
33 | 270 nM | N#CC1=C(N)Oc2c(ccc3[nH]ccc23)C1c1ccccc1 (stereo unspecified)
34 | 3200 nM | CCOC(=O)C1=C(N)Oc2c(ccc3[nH]ccc23)C1c1cc(Br)c(OC)c(OC)c1 (stereo unspecified)
35 | 68 nM | COc1cc(C2C(C#N)=C(NC(=O)Nc3ccccc3)Oc3cc(N(C)C)ccc32)cc(Br)c1OC (stereo unspecified)
36 | 29 nM | COc1cc(C2C(C#N)=COc3c2ccc2c3ccn2C)cc(Br)c1OC (stereo unspecified)
37 | 47 nM | COc1cc(C2C(C#N)=COc3c2ccc2[nH]ccc32)cc(Br)c1OC (stereo unspecified)
38 | 70 nM | CCn1ccc2c3c(ccc21)C(c1cc(Br)c(OC)c(OC)c1)C(C#N)=CO3 (stereo unspecified)
39 | 65 nM | COc1cc(C2C(C#N)=COc3cc(N(C)C)ccc32)cc(Br)c1OC (stereo unspecified)
40 | 250 nM | COc1cc(C2C(C#N)=C(N3C(=O)CCC3=O)Oc3cc(N(C)C)ccc32)cc(Br)c1OC (stereo unspecified)
41 | 1400 nM | COC(=O)C1=C(N)Oc2c(ccc3[nH]ccc23)C1c1cc(Br)c(OC)c(OC)c1 (stereo unspecified)
